Consider two compounds from article PMC10405366 (Molecular pharmaceutics, 2023).

The term IC50 denotes the concentration needed to halve the response being measured.

In data set [1] the test system is OVCAR8-RFP cells xenografted IP. Description: OVCAR8-RFP IP xenograft. The following applies: for tumor burden: compared to DMSO. In kind it is in vivo, mouse.
The next data set concerns OVCAR3. Briefly: Cell viability assay. In kind it is cell-based, human. The note with it: OVCAR3, 72 h, average. The method in brief: (§1)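 RPMI1640 (OVCAR3, OVCAR4, MDA-MB-435) or DMEM (OVCAR8, MDA-MB-231) was used, with 10% FBS and penicillin/streptomycin. Cells were STR-validated and kept below 20 passages. Cells were plated at 5000 per well overnight, then given test compound at final 0.95–250 nM (nine levels, 0.5% DMSO) for 72 h at 37 °C. Viability was read by CellTiter-Blue absorbance, and IC50 was taken relative to DMSO. Paclitaxel (0.39–100 nM) was the control, with three biological replicates.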

The next data set has as its system MDA-MB-435. Description: Cell viability assay. In kind it is cell-based, human. The following applies: MDA-MB-435, 72 h, average. The method in brief:
as §1

Another data set deals with MDA-MB-231. Description: Cell viability assay. In kind it is cell-based, human. The following applies: MDA-MB-231, 72 h, average. The method in brief:
as §1

The test system of data set [2] is OVCAR4. Description: Cell viability assay. In kind it is cell-based, human. In outline:
as §1

For data set [3], the system named is OVCAR8. Description: Cell viability assay. It is filed as cell-based, human. The method in brief:
as §1

Another data set concerns OVCAR8 spheroids. Briefly: Spheroid viability assay. In kind it is cell-based, human. The note with it: read-out: IC50, spheroid viability, 7 days. In outline: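 OVCAR8 cells (5000 in 80 μL medium per well) were formed into spheroids in ultra-low-attachment round-bottom wells. Spheroids were treated for 7 days with test compound, DMSO vehicle or paclitaxel control. Viability was measured with CellTiter-Glo after 30 min shaking for lysis, read as luminescence. Dose–response curves were normalized to vehicle to give IC50. Data are mean ± SEM from three biological replicates.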

In data set [4] the test system is OVCAR4. Briefly: 2D foci assay. It is filed as cell-based, human. The note with it: OVCAR4, 50 nM for 8 h, two weeks colony formation, relative to vehicle. The method in brief: (§2)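 Cells were seeded at 200 per 60 mm dish and left to attach overnight. They were then exposed for 8 h to test compound (50 nM), DMSO vehicle or paclitaxel (10 nM). Medium was replaced and cells grew drug-free for about two weeks (15 days). Colonies were fixed in 4% paraformaldehyde, stained with 0.05% crystal violet, imaged and counted. There were three biological replicates, compared with vehicle by Dunnett's test.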

Data set [5] concerns OVCAR8. Description: 2D foci assay. In kind it is cell-based, human. The note with it: OVCAR8, 50 nM for 8 h, two weeks colony formation, relative to vehicle. The method in brief:
as §2

In another data set the test system is murine lymphoma L5178Y. The following applies: mouse lymphoma cells (L5178Y); cited from earlier work.
In data set [6] the test system is A2780 human ovarian cancer cell lines. The note with it: cited from earlier work.

For `CC(=O)O[C@H]1C(=O)[C@@]2(C)[C@H]([C@H](OC(=O)c3ccccc3)[C@]3(O)C[C@H](OC(=O)[C@H](O)[C@@H](NC(=O)c4ccccc4)c4ccccc4)C(C)=C1C3(C)C)[C@]1(OC(C)=O)CO[C@@H]1C[C@@H]2O` [taxol, paclitaxel, reference compound], the tumor burden entry in data set [1] (0.5 mg/kg twice weekly) is “reduced”.

As to `CC(O)[C@@]12SS[C@]3(C(=O)N1C)[C@@H](O)C1([C@@]45c6ccccc6N[C@@H]4N4C(=O)[C@]6(C(C)O)SS[C@]4(C(=O)N6C)[C@H]5O)c4ccccc4N[C@@H]1N3C2=O` (stereo partly shown) [verticillin D], the IC50 in the data set with OVCAR3 was found to be 34.2 nM; in the data set on MDA-MB-435, 35.3 nM; with MDA-MB-231, 12.2 nM; in the data set on OVCAR8 spheroids, 1170 nM. For the same compound, the cytotoxic activity result in the data set with OVCAR4 [2] is recorded as “nanomolar cytotoxic activity”; in the data set on OVCAR8 [3], “nanomolar cytotoxic activity”; in the data set on murine lymphoma L5178Y, “moderate cytotoxic activity”. Further, the foci formation result in the data set with OVCAR4 [4] and in the data set with OVCAR8 [5] was “completely abrogated foci formation” in each case. Also, in data set [1] (0.25 mg/kg in DMSO twice weekly for four weeks), the “liver and organ gross morphology” value was “gross morphological liver damage and fused organs”. The tumor burden entry in data set [1] (0.25 mg/kg twice weekly for four weeks) is reported as “reduced”. For the same compound, in [6], the growth of cells entry is reported as “inhibit the growth”.
